The source made the active and inactive calls. The calls are words filed in the database; no cut-off is given here.
Columns and labels:
[1] = molecular target: T1, DNA topoisomerase 1 (Homo sapiens) (UniProt P11387); test: Inhibition of recombinant human Topo1-mediated relation of supercoiled pBR322 DNA at 50 uM after 30 mins by agarose gel electrophoresis
T1 sequence (whole entry): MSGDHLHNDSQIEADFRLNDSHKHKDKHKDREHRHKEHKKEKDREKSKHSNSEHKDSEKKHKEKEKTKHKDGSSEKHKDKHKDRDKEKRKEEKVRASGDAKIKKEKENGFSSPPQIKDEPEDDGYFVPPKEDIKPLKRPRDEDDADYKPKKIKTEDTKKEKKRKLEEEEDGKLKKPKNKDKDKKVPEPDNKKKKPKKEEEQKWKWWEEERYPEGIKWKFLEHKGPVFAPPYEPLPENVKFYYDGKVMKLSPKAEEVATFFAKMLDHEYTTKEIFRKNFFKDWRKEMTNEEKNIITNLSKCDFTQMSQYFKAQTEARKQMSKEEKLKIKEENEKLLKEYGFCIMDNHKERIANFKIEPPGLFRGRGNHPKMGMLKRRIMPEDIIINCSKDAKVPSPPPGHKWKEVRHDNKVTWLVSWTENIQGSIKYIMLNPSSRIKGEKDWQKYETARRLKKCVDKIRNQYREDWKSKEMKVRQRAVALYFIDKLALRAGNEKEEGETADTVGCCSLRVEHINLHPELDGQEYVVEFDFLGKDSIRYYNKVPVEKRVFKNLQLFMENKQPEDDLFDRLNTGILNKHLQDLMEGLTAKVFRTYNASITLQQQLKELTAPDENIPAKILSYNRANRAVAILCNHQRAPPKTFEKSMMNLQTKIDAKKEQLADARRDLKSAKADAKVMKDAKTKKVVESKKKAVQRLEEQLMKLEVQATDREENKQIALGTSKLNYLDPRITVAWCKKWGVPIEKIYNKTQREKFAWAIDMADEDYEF
How it was run: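 pBR322 at 100 ng with 1.0 unit recombinant human topo I. Incubated 30 min at 37 °C in 35 mM Tris-HCl pH 8.0, 5 mM MgCl2, 72 mM KCl, 0.01% BSA, 2 mM spermidine and 5 mM DTT. Run on 1% agarose in TAE at 100 V for 25 min. EB-stained gel viewed under UV.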

[2] = system: K562; test: Antiproliferative activity against human K562 cells after 48 hrs by MTT assay; type: functional, cell-based; details: K562, 48 h
How it was run: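 K562 suspension cells in RPMI-1640 with 10% FBS, 37 °C, 5% CO2. Seeded at 1.5×10^4 cells/well, exposed 48 h to final 50, 25, 10, 1 and 0.1 μM. MTT (5 mg/mL) added for 4 h at 37 °C. IC50 from the dose series.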

For `Cc1cccc2c(=O)c3c(NCc4cccnc4)ccc(C(=O)NCCCN(C)C)c3[nH]c12`, the inhibition [1] was “Active” and the IC50 [2] was 11.8 µM.

For `COc1cccc2c(=O)c3c(NCc4ccccn4)ccc(C(=O)NCCCN(C)C)c3[nH]c12`, the inhibition [1] was “Active” and the IC50 [2] was 6.12 µM.

`COCCNC(=O)c1ccc(N(Cc2ccccn2)Cc2ccccn2)c2c(=O)c3cccc(C)c3[nH]c12` was tested, and the inhibition [1] was “inactive” and the IC50 [2] was 11.2 µM.

With `CN(C)CCNC(=O)c1ccc(NCc2ccncc2)c2c(=O)c3cccc(C(F)(F)F)c3[nH]c12` the inhibition [1] was “Active” and the IC50 [2] was 0.89 µM.

`CN(C)CCNC(=O)c1ccc(NCc2ccncc2)c2c(=O)c3ccccc3[nH]c12` was tested, and the inhibition [1] was “Active” and the IC50 [2] was 6.33 µM.

`COc1cccc2c(=O)c3c(N(Cc4ccccn4)Cc4ccccn4)ccc(C(=O)NCCN(C)C)c3[nH]c12` was tested, and the inhibition [1] was “inactive” and the IC50 [2] was 13.9 µM.

For `COCCNC(=O)c1ccc(NCc2cccnc2)c2c(=O)c3cccc(C)c3[nH]c12`, the inhibition [1] was “inactive” and the IC50 [2] was > 50 µM.

`COc1cccc2c(=O)c3c(NCc4ccccn4)ccc(C(=O)NCCN(C)C)c3[nH]c12` was tested, and the inhibition [1] was “Active” and the IC50 [2] was 2.28 µM.

In the case of `COc1cccc2c(=O)c3c(N(Cc4ccccn4)Cc4ccccn4)ccc(C(=O)NCCCN(C)C)c3[nH]c12`, the inhibition [1] is reported as “inactive” and the IC50 [2] is reported as 13.5 µM.

`COCCNC(=O)c1ccc(NCc2ccncc2)c2c(=O)c3cccc(C)c3[nH]c12` was tested, and the inhibition [1] was “inactive” and the IC50 [2] was > 50 µM.

`COCCNC(=O)c1ccc(NCc2cccnc2)c2c(=O)c3cccc(OC)c3[nH]c12` was tested, and the inhibition [1] was “inactive” and the IC50 [2] was > 50 µM.

For `COCCNC(=O)c1ccc(NCc2ccccn2)c2c(=O)c3cccc(OC)c3[nH]c12`, the inhibition [1] was “inactive” and the IC50 [2] was > 50 µM.

In the case of `COc1cccc2c1C(=O)c1c(O)c3c(c(O)c1C2=O)C[C@@](O)(C(=O)CO)C[C@@H]3O[C@H]1C[C@H](N)[C@H](O)[C@H](C)O1` [DOXORUBICIN], the IC50 [2] is reported as 0.55 µM.

`COc1cccc2c(=O)c3c(NCc4ccncc4)ccc(C(=O)NCCCCN(C)C)c3[nH]c12` was tested, and the inhibition [1] was “Active” and the IC50 [2] was 6.07 µM.

With `Cc1cccc2c(=O)c3c(NCc4ccccn4)ccc(C(=O)NCCCN(C)C)c3[nH]c12` the inhibition [1] was “Active” and the IC50 [2] was 6.45 µM.

For `COCCNC(=O)c1ccc(NCc2ccncc2)c2c(=O)c3cccc(OC)c3[nH]c12`, the inhibition [1] was “inactive” and the IC50 [2] was > 50 µM.

For `CN(C)CCNC(=O)c1ccc(NCc2ccncc2)c2c(=O)c3cc(Cl)cc(Cl)c3[nH]c12`, the inhibition [1] was “Active” and the IC50 [2] was 0.97 µM.

For `COc1cccc2c(=O)c3c(NCc4ccncc4)ccc(C(=O)NCCCN(C)C)c3[nH]c12`, the inhibition [1] was “Active” and the IC50 [2] was 11.9 µM.

`COc1cccc2c(=O)c3c(NCc4cccnc4)ccc(C(=O)NCCN(C)C)c3[nH]c12` was tested, and the inhibition [1] was “Active” and the IC50 [2] was 0.93 µM.

`COc1cccc2c(=O)c3c(NCCc4ccncc4)ccc(C(=O)NCCN(C)C)c3[nH]c12` was tested, and the inhibition [1] was “Active” and the IC50 [2] was 3.08 µM.

For `Cc1cccc2c(=O)c3c(NCc4ccncc4)ccc(C(=O)NCCCN(C)C)c3[nH]c12`, the inhibition [1] was “Active” and the IC50 [2] was 8.25 µM.

For `COc1cccc2c(=O)c3c(NCc4ccncc4)ccc(C(=O)NCCN(C)C)c3[nH]c12`, the inhibition [1] was “Active” and the IC50 [2] was 1.36 µM.

With `Cc1cccc2c(=O)c3c(NCc4cccnc4)ccc(C(=O)NCCN(C)C)c3[nH]c12` the inhibition [1] was “Active” and the IC50 [2] was 1.09 µM.

In the case of `Cc1cccc2c(=O)c3c(NCc4ccccn4)ccc(C(=O)NCCN(C)C)c3[nH]c12`, the inhibition [1] is reported as “Active” and the IC50 [2] is reported as 1.71 µM.

For `COc1cccc2c(=O)c3c(NCc4cccnc4)ccc(C(=O)NCCCN(C)C)c3[nH]c12`, the inhibition [1] was “Active” and the IC50 [2] was 11.3 µM.

In the case of `COCCNC(=O)c1ccc(NCc2ccccn2)c2c(=O)c3cccc(C)c3[nH]c12`, the inhibition [1] is reported as “inactive” and the IC50 [2] is reported as > 50 µM.
